Experimental data reported in ChEMBL document CHEMBL4002592, “Piperlongumine derived cyclic sulfonamides (sultams): Synthesis and in vitro exploration for therapeutic potential against HeLa cancer cell lines” (2017).
Structures can show the parent of a compound that is named as a salt.

Experiments:
Assay type in all cases: functional
[1] = system: HeLa; assay: Cytotoxicity against human HeLa cells assessed as cell growth at 10^-7 M after 48 hrs by SRB assay relative to control; details: read-out: Activity
Method in brief: (§1)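 HeLa (NCI source) kept in RPMI 1640 with 10% FBS and 2 mM L-glutamine, 37°C, 5% CO2. Cells seeded at 5,000/well, incubated overnight, then exposed 48 h to drug at final 10^-4 to 10^-7 M from 10^-2 M DMSO stock. Fixed with 10% TCA, stained with 0.4% SRB for 20 min, dye dissolved in 10 mM Tris, OD 540 nm. % growth = 100×(T–T₀)/(C–T₀). Mean of three experiments.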

[2] = system: HeLa; assay: Cytotoxicity against human HeLa cells assessed as cell growth at 10^-6 M after 48 hrs by SRB assay relative to control; details: read-out: Activity; method in brief: as §1
[3] = system: HeLa; assay: Cytotoxicity against human HeLa cells assessed as cell growth at 10^-5 M after 48 hrs by SRB assay relative to control; details: read-out: Activity; method in brief: as §1
[4] = system: HeLa; assay: Cytotoxicity against human HeLa cells assessed as cell growth at 10^-4 M after 48 hrs by SRB assay relative to control; details: read-out: Activity; method in brief: as §1
[5] = system: HeLa; assay: Cytotoxicity against human HeLa cells assessed as growth inhibition after 48 hrs by SRB assay
Method in brief: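 HeLa in RPMI 1640/10% FBS/2 mM glutamine, seeded at 5,000 cells/well overnight, then treated 48 h at final 10^-4 to 10^-7 M (DMSO stock 10^-2 M). Read by SRB: TCA fixation, 0.4% SRB stain, Tris solubilisation, OD 540 nm. Growth corrected for time-zero OD. Mean % growth plotted against molar concentration; GI50 taken as the concentration giving 50% growth inhibition.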

| Structure (SMILES) | growth at 0.1 µM [1] [%] | growth at 1 µM [2] [%] | growth at 10 µM [3] [%] | growth at 100 µM [4] [%] | GI50 [5] [µM] | growth inhibition (GI) [5] |
| --- | --- | --- | --- | --- | --- | --- |
| O=C(/C=C/c1c[nH]c2ccc(F)cc12)N1CCC=CS1(=O)=O | 90.4 | 87.6 | 25.3 | -48 | 18.8 | Dose-dependent effect |
| O=C(/C=C/c1c(Cl)nc2ccccn12)N1CCC=CS1(=O)=O | 87 | 59 | 20.6 | -78.5 | 8.2 | Dose-dependent effect |
| O=C(/C=C/c1cccc(-c2ccccc2)c1)N1CCC=CS1(=O)=O | 97.6 | 86.5 | 32.9 | -63 | 19.8 | Dose-dependent effect |
| O=C(/C=C/c1ccccc1F)N1CCC=CS1(=O)=O | 78.5 | 62.3 | 52.4 | -75.3 | 13.7 | Dose-dependent effect |
| COc1ccc(/C=C/C(=O)N2CCC=CS2(=O)=O)cc1 | 84.7 | 83.8 | 68.1 | -55.3 | 24.4 | Dose-dependent effect |
| COc1cc(/C=C/C(=O)N2CCC=CS2(=O)=O)cc(OC)c1OC | 79.8 | 71.4 | 46.8 | -80.6 | 14.3 | Dose-dependent effect |
| O=C(/C=C/c1ccoc1)N1CCC=CS1(=O)=O | 92 | 80.2 | 57.7 | -78.1 | 20.3 | Dose-dependent effect |
| O=C(/C=C/c1cccc(C(F)(F)F)c1)N1CCC=CS1(=O)=O | 95.5 | 86.3 | 34.9 | -64.8 | 19.6 | Dose-dependent effect |
| COc1cc(/C=C/C(=O)N2CCC=CS2(=O)=O)cc(OC)c1 | 82.5 | 32.5 | -60.1 | -78.4 | < 0.1 | Dose-dependent effect |
| O=C(/C=C/c1cccs1)N1CCC=CS1(=O)=O | 92.1 | 74.2 | 53.4 | -75.3 | 18.8 | Dose-dependent effect |
| Cc1ccc(/C=C/C(=O)N2CCC=CS2(=O)=O)cc1 | 86.8 | 81.4 | 26.3 | -33.5 | 18.6 | Dose-dependent effect |
| COc1ccccc1/C=C/C(=O)N1CCC=CS1(=O)=O | 76.7 | 35 | 14.6 | -80.1 | 0.1 | Dose-dependent effect |
| O=C(/C=C/c1ccc(Cl)cc1)N1CCC=CS1(=O)=O | 90.7 | 80.2 | 53.5 | -30.5 | 26.4 | Dose-dependent effect |
| O=C(/C=C/c1cccc(F)c1)N1CCC=CS1(=O)=O | 96.8 | 42.4 | -39.2 | -69 | < 0.1 | Dose-dependent effect |
| COc1cccc2c1C(=O)c1c(O)c3c(c(O)c1C2=O)C[C@@](O)(C(=O)CO)C[C@@H]3O[C@H]1C[C@H](N)[C@H](O)[C@H](C)O1 [DOXORUBICIN HYDROCHLORIDE] | -76.8 | -82.9 | -84.1 | -84.6 | < 0.1 | – |
| O=C(/C=C/c1ccc([N+](=O)[O-])cc1)N1CCC=CS1(=O)=O | 100 | 90.4 | 59 | -71.6 | 24.4 | Dose-dependent effect |
| COc1cccc(/C=C/C(=O)N2CCC=CS2(=O)=O)c1 | 90.8 | 92.2 | 68.7 | -79.7 | 23.7 | Dose-dependent effect |
| Cc1cccc(/C=C/C(=O)N2CCC=CS2(=O)=O)c1 | 99.9 | 89.5 | 35 | -67.1 | 20.7 | Dose-dependent effect |
| O=C(c1cccc(Cl)c1)N1CCC=CS1(=O)=O | 100 | 86.7 | 55.4 | 10.8 | 45.4 | Dose-dependent effect |
| Cc1ccc(C(=O)N2CCC=CS2(=O)=O)cc1[N+](=O)[O-] | 97.1 | 93.7 | 67.6 | -11.2 | 39.2 | Dose-dependent effect |
